In the library only some 2.6% were active in any assay of this set; here they are far more common.
VLA-4 inh = inhibition in a human VLA-4 binding assay; P13612; VLA-4 expressing cells, ligand binding flow cytometry; inhibition, % (about 7 µM as worked out from the volumes in the protocol); hit rate 0.2% among 330,000; AID 2557; in the data active = inhibition above about 50%
Platelet DG rel = modulates dense granule release in human platelets; AID 1663; inhibition, %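 (compounds screened at 7.5 µM in platelet-rich plasma)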; human platelet-rich plasma, SFLLRN dense granule ATP release, luminescence; hit rate 0.22% among 300,000;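 active = mean replicate score, as percent of positive control, at or above 50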
TAAR1 agonist = agonists of human TAAR1 | Q96RJ0 | CHO RD-HGA16 TAAR1, Fluo-8 calcium fluorescence; vehicle wells 0%, saturating PEA agonist 100% | activation, % at 3 µM | hit rate 0.99% among 360,000 | AID 624467;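 active = activation above the mean activation of all test compounds in the run plus 3 SD, cut at about 38% in these data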
Target sequence (Q96RJ0 whole entry, looked up): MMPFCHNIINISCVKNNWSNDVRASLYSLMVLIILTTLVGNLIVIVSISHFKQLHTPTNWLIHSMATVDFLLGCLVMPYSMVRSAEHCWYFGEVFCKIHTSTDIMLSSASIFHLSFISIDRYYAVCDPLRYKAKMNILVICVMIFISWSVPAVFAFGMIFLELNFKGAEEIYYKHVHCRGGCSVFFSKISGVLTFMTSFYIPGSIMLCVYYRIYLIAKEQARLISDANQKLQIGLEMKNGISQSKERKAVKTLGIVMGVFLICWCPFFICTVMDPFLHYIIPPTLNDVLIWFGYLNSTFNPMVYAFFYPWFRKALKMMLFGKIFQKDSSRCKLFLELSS
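test system = CHO RD-HGA16 cells carrying human TAAR1 plus Gα16 | schedule = 17-24 h seeding, 75 min 37 °C dye, 30 min RT | compound dosing = 3 µM single concentration | control set = DMSO and PEA EC100 | replicates = n 1 | signal = Fluo-8 fluorescence, 5 s baseline then 140 s kinetic read | measure = percent activation vs PEA EC100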
Rce1 inh = blocks yeast Ras-converting enzyme | AID 2563 | hit rate 0.27% among 290,000 | Q03530 | calls only | yeast membranes, quenched prenylated peptide cleavage fluorescence;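 active = fall in fluorescence gain of 50% or more versus controls, with final raw signal at or below 3038400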;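 note: plate controls were neutral control wells for no effect and wells lacking membranes for full effect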
Target sequence (Q03530 whole entry, looked up): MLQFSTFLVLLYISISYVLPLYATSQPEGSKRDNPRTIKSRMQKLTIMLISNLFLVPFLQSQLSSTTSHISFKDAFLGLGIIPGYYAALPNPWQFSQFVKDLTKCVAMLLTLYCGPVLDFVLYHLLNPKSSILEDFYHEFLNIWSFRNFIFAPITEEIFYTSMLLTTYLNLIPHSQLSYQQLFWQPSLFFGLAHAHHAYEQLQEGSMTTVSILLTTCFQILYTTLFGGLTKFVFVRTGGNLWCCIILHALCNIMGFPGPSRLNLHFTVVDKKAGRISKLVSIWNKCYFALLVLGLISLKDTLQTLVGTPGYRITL
TAAR1 antagonist = human TAAR1 antagonism | Q96RJ0 | CHO RD-HGA16 TAAR1, Fluo-8 calcium fluorescence, antagonist | inhibition, % at 3 µM | hit rate 1.5% among 360,000 | AID 624466;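 active = inhibition above a per-plate cutoff, the mean inhibition of test compounds on that plate plus 3 SD, cut at about 49% in these data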;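 note: 0% = DMSO plus EC80 beta-PEA response and 100% = DMSO alone without agonist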
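System: CHO RD-HGA16 cells bearing hTAAR1. Reagent: EC80 β-phenethylamine stimulus. Schedule: seeding 17-24 h prior, 75-min 37 °C, 30-min RT dye loading. Signal: Fluo-8 intracellular calcium dye fluorescence, real-time kinetic reads. Read-out: % inhibition from peak post-agonist over basal fluorescence ratio. Benchmarks: vehicle wells and EC80 agonist wells. Replicates: n of 1.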
TAAR1 ag conf = confirmation of human TAAR1 agonists | AID 651783 | hit rate 82% among 2,400 | shares compounds with TAAR1 agonist | CHO RD-HGA16 TAAR1, Fluo-8 calcium fluorescence; scaled: DMSO 0%, maximal phenethylamine 100% | activation, % at 3 µM;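 active = activation above a cutoff set at the run's mean compound activation plus 3 SD, cut at about 39% in these data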
Ga16 nonsel ag = nonselective agonism, TAAR1 counter-screen; shares compounds with TAAR1 agonist; AID 651787; hit rate 50% among 2,400; activation, % at 3 µM; CHO-Ga16 parental, Fluo-8 calcium fluorescence; normalized to maximal ATP response, DMSO zero;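 active = activation above the run cutoff, the mean activation over all tested wells plus 3 SD, cut at about 12% in these data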;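 note: 0% = DMSO wells and 100% = maximal ATP response on the peak over basal ratio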
TAAR1 desensitize = human TAAR1 agonist that also desensitizes the receptor. shares compounds with TAAR1 agonist. CHO RD-HGA16 hTAAR1, Fluo-8 calcium, beta-PEA response inhibition. inhibition, % at 3 µM. hit rate 46% among 2,400;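 active = inhibition above the run cutoff, the mean inhibition of all test compounds plus 3 SD, cut at about 49% in these data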;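 note: beta-PEA stimulus applied at its EC80; loss of beta-PEA calcium signal after compound pretreatment read as receptor desensitization; 0% = DMSO with beta-PEA at EC80 and 100% = DMSO alone without agonist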
Ga16 antag count = counter-screen for TAAR1 agonists: nonselective Ga16 antagonists | shares compounds with TAAR1 agonist | CHO-Ga16 ATP-induced calcium, Fluo-8 fluorescence | inhibition, % at 3 µM | hit rate 39% among 2,400 | AID 651952;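 active = inhibition above the plate's mean compound inhibition plus 3 SD, computed per plate, cut at about 22% in these data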;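 note: 0% = EC80 ATP with DMSO and 100% = DMSO wells without ATP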
Starred values were filed as active, the others as inactive; i = inactive; . = no result given.

SMILES	VLA-4 inh	Platelet DG rel	TAAR1 agonist	Rce1 inh	TAAR1 antagonist	TAAR1 ag conf	Ga16 nonsel ag	TAAR1 desensitize	Ga16 antag count
CCOc1cc(N2CCOCC2)c(OCC)cc1NC(=O)c1ccc(S(=O)(=O)N2CC(C)OC(C)C2)cc1 (stereo not drawn)	.	.	-0.8	.	6.6	.	.	.	.
O=C(N[C@@H](Cc1cccnc1)C(=O)N1CCC[C@H]1C(=O)NCCc1ccccc1Cl)c1ccccc1	.	.	54.8*	.	76.5*	91.7*	7.3	89.7*	1.5
CCN(c1ccccc1)S(=O)(=O)c1ccc(NC(=O)c2nc(S(C)(=O)=O)ncc2Cl)cc1	29.0	5.8	.	i	.	.	.	.	.
CCCOc1cccc(-c2cc(C(=O)NNC(=S)NCC)c3ccccc3n2)c1	3.6	10.3	11.3	.	45.2	.	.	.	.
O=C(C1CCC(CNS(=O)(=O)c2cccc3nsnc23)CC1)N1CC=C(c2ccccc2)CC1 (stereo not drawn)	-18.7	-1.0	-1.1	i	-18.5	.	.	.	.
O=C(O)c1cc(NC(=O)c2ccc([N+](=O)[O-])cc2)cc(NC(=O)c2ccc([N+](=O)[O-])cc2)c1	10.5	-3.2	-1.0	i	-2.1	.	.	.	.
CCCC(C(=O)Nc1ccc(S(=O)(=O)N2CCOCC2)cc1)c1ccccc1 (stereo not drawn)	10.8	.	95.8*	.	57.0*	85.5*	45.6*	68.7*	34.5*
c1ccc(Nc2nc(NCc3ccco3)c3ccccc3n2)cc1	12.8	7.4	55.6*	i	41.3	84.4*	8.1	85.3*	29.3*
COc1ccc(C2=Nc3ccccc3NC(=O)C2N(Cc2ccc(F)cc2)C(=O)c2ccco2)cc1 (stereo not drawn)	.	.	0.8	.	7.5	.	.	.	.
O=C(NCCc1ccccc1Cl)[C@@H]1CCCN1C(=O)[C@@H](NC(=O)N1CCOCC1)c1ccccc1	.	.	41.9*	.	3.4	60.5*	3.9	31.6	7.1
COc1ccc(-c2c(C(=O)c3ccccc3)[nH]c(N)c2C(=O)NCc2ccccc2)cc1OC	.	.	11.3	.	8.5	.	.	.	.
O=C(NCCc1ccccc1)C1CCN(S(=O)(=O)c2cccs2)CC1	0.0	-4.0	17.4	i	-14.2	.	.	.	.
Nc1nonc1-n1nnc(C(=O)N/N=C/c2cccc(F)c2)c1-c1ccccc1	-6.9	2.2	55.5*	i	0.3	38.5*	18.5*	16.0	10.9
Oc1ccccc1Nc1nc(NCc2ccco2)c2ccccc2n1	-6.3	12.5	0.1	i	-39.4	.	.	.	.
O=C(CC1Nc2ccccc2NC1=O)NCCc1ccccc1 (stereo not drawn)	0.7	0.4	90.8*	i	57.3*	98.3*	2.5	73.6*	-8.1
O=C(NCCc1ccccc1)c1coc(=O)c(Br)c1	25.2	8.1	87.3*	i	80.2*	94.4*	0.6	79.7*	7.6
CC1=NOC(=O)/C1=C\c1ccc(-c2ccccc2Br)o1	.	7.8	45.8*	i	75.3*	31.7	28.6*	56.0*	65.1*
CC1=CC2=NC(=O)/C(=C\c3cc(C)n(-c4ccc(F)cc4)c3C)C(=N)N2O1	-1.7	11.7	42.8*	i	87.4*	5.2	7.9	50.1*	37.7*
O=C(OCC(=O)N1CCCC1)c1ccc(OC(F)(F)F)cc1	-2.8	0.5	1.2	.	-12.5	.	.	.	.
COc1ccc(N)c2c1C(=O)c1ccccc1C2=O	34.6	9.6	-0.8	i	5.2	.	.	.	.
C[C@H](CO)N1C[C@H](C)[C@@H](CN(C)C(=O)Nc2ccc(C(F)(F)F)cc2)Oc2c(NC(=O)c3ccncc3)cccc2C1=O	26.0	.	0.9	.	-6.4	.	.	.	.
CC[C@@H]1C=C(C(=O)O)[C@H](c2ccc(C#N)cc2)N1S(=O)(=O)c1ccc(C)cc1	-31.7	.	7.3	.	-23.6	.	.	.	.
O=C1C=C(OCCF)CC(c2cccc([N+](=O)[O-])c2)O1 (stereo not drawn)	.	.	0.0	.	6.7	.	.	.	.
CCOc1ccc(S(=O)(=O)Nc2cccc(C(=O)NCC(c3ccccc3)N(C)C)c2)cc1 (stereo not drawn)	7.9	-18.2	58.2*	i	28.3	32.2	23.3*	15.2	26.4*
c1ccc(CN2CN=C(Nc3nc4ccccc4s3)NC2)cc1	-3.9	9.0	2.3	i	3.7	.	.	.	.
SMILES	VLA-4 inh	Platelet DG rel	TAAR1 agonist	Rce1 inh	TAAR1 antagonist	TAAR1 ag conf	Ga16 nonsel ag	TAAR1 desensitize	Ga16 antag count
COc1cc2cc[n+](Cc3ccc([N+](=O)[O-])cc3)cc2cc1OC	10.3	22.8	-0.2	i	4.5	.	.	.	.
O=C(NCc1ccco1)c1cc(-c2ccc(F)cc2)on1	-2.9	-5.0	49.3*	i	34.3	1.5	2.5	-0.5	4.7
O=C(CSc1nc(=O)n2cc(Cl)ccc2n1)NCCc1ccccc1	8.6	0.8	50.0*	i	8.4	68.3*	6.5	12.1	7.8
CSc1ccccc1C(=O)NC1CCCN(c2ccc(C(F)(F)F)cn2)C1 (stereo not drawn)	-5.5	-2.5	-2.1	i	9.9	.	.	.	.
O=C(N[C@@H](Cc1cccnc1)C(=O)N1CCC[C@H]1C(=O)NCCc1ccccc1Cl)c1cccs1	.	.	47.7*	.	47.6	81.9*	4.3	84.2*	4.1
CCc1cccc(NC(=O)Cn2c(=O)n(CCC(=O)NCC3CCCO3)c(=O)c3cc(OC)c(OC)cc32)c1 (stereo not drawn)	-4.8	20.9	2.0	.	-19.9	.	.	.	.
O=C(O)C1CCCCC1C(=O)NCCc1ccc(F)cc1 (stereo not drawn)	19.5	0.8	81.0*	i	33.7	92.9*	3.0	72.9*	7.3
O=C(CSc1nnc2c(n1)[nH]c1ccccc12)Nc1ccc(N2CCOCC2)cc1	5.0	29.7	-2.0	i	13.9	.	.	.	.
CC1(C)CC(=O)C=C(Nc2ccc(Br)cc2F)C1	-3.6	3.3	-1.0	i	-2.3	.	.	.	.
Fc1ccc(-[n+]2nc(Nc3ccccc3)sc2-c2c(Cl)cccc2Cl)cc1	-18.0	4.0	74.0*	i	32.3	88.7*	34.8*	72.8*	29.0*
Cc1ccc(CNC(=O)c2ccc(S(=O)(=O)N(C)C)cc2)n1C	0.2	-28.5	2.8	i	-0.2	.	.	.	.
Cc1ccccc1CCNC(=O)c1ccc(Cl)c(S(=O)(=O)N2CC(C)OC(C)C2)c1 (stereo not drawn)	-32.5	.	58.6*	.	4.7	22.3	9.6	19.8	26.8*
COC(=O)c1c(C)[nH]c(C(=O)OCC(=O)c2c(N)n(CC(C)C)c(=O)n(C)c2=O)c1C	-3.7	.	7.1	.	-1.2	.	.	.	.
CC(=O)c1ccc(NC(=O)Nc2ccncc2)cc1	4.9	-2.8	13.7	i	10.1	.	.	.	.
Cc1nn(C)c(C(=O)NNC(=S)NCc2ccco2)c1Br	4.8	7.3	79.8*	i	17.2	-0.8	5.5	7.7	0.7
